The subject of test [1] is Candida albicans. Put plainly: Reduction in APE2 gene expression in compound pre-treated Candida albicans SC5314 grown on human Caco2 cells monolayer at 16 ug/ml pre-treated for 2 hrs measured after 18 hrs by RT-PCR method. It counts as functional, Caco-2. The gist of the method: (§1)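 Caco-2 was seeded at 1.2×10^5 cells/ml in EMEM (10% FCS, 1 mM pyruvate, no antibiotics) for 18 h at 37°C, 5% CO2. Yeast (10^4 cfu/ml) was pre-incubated 2 h in RPMI with 16 µg/ml sulfone, washed, resuspended in RPMI and inoculated onto the monolayer at 37°C. APE2 mRNA was measured by SYBR qPCR against ACT1 (2^-ΔΔCt, 90028 calibrator), in triplicate.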

Test [2] has as its system Candida albicans. In words: Reduction in APE2 gene expression in compound pre-treated Candida albicans 90028 grown on human Caco2 cells monolayer at 16 ug/ml pre-treated for 2 hrs measured after 6 hrs by RT-PCR method. It counts as functional, Caco-2. The gist of the method: (§2)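 Blastoconidia are pre-incubated 2 h with 16 µg/ml sulfone in RPMI. They are then washed, resuspended in RPMI and placed on Caco-2 monolayers at 37°C, with RNA taken at 6 or 18 h. Real-time RT-PCR uses SYBR Green with 250 nM primers and 60 ng cDNA: 95°C 15 min, then 45 cycles of 94°C 15 s and 60°C 1 min, plus a melt curve. APE2 is normalized to ACT1 by 2^-ΔΔCt with 90028 as calibrator; three experiments.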

For test [3], the system named is Candida albicans. In words: Reduction in APE2 gene expression in compound pre-treated Candida albicans CAI4 expressing delta-cph1 gene grown on human Caco2 cells monolayer at 16 ug/ml pre-treated for 2 hrs measured after 6 hrs by RT-PCR method. It counts as functional, Caco-2. The method, boiled down:
as §2

In test [4] the test system is Candida albicans. In words: Reduction in APE2 gene expression in compound pre-treated Candida albicans CAI4 expressing delta-cph1 gene grown on human Caco2 cells monolayer at 16 ug/ml pre-treated for 2 hrs measured after 18 hrs by RT-PCR method. It counts as functional, Caco-2. The gist of the method: as §2
Test [5] concerns Candida albicans. Put plainly: Reduction in APE2 gene expression in compound pre-treated Candida albicans CAI4 expressing delta-cph1 (CPH1) gene grown on human Caco2 cells monolayer at 16 ug/ml pre-treated for 2 hrs measured after 6 hrs by RT-PCR method. It counts as functional, Caco-2. The method, boiled down: as §2
Test [6] deals with Candida albicans. Put plainly: Reduction in APE2 gene expression in compound pre-treated Candida albicans CAI4 expressing delta-cph1 (CPH1) gene grown on human Caco2 cells monolayer at 16 ug/ml pre-treated for 2 hrs measured after 18 hrs by RT-PCR method. It counts as functional, Caco-2. The method, boiled down: as §2
The test system of test [7] is Candida albicans. Put plainly: Reduction in APE2 gene expression in compound pre-treated Candida albicans CAI4 expressing delta-efg1 gene grown on human Caco2 cells monolayer at 16 ug/ml pre-treated for 2 hrs measured after 6 hrs by RT-PCR method. It counts as functional, Caco-2. The gist of the method:
as §1

In test [8] the test system is Candida albicans. Put plainly: Reduction in APE2 gene expression in compound pre-treated Candida albicans CAI4 expressing delta-efg1 gene grown on human Caco2 cells monolayer at 16 ug/ml pre-treated for 2 hrs measured after 18 hrs by RT-PCR method. It counts as functional, Caco-2. The gist of the method:
as §1

The subject of test [9] is Candida albicans. Put plainly: Reduction in APE2 gene expression in compound pre-treated Candida albicans CAI4 expressing delta-cph1/delta-efg1 gene grown on human Caco2 cells monolayer at 16 ug/ml pre-treated for 2 hrs measured after 6 hrs by RT-PCR method. It counts as functional, Caco-2. The method, boiled down:
as §2

The test system of test [10] is Candida albicans. In words: Increase in APE2 gene expression in compound pre-treated Candida albicans CAI4 expressing delta-cph1/delta-efg1 gene grown on human Caco2 cells monolayer at 16 ug/ml pre-treated for 2 hrs measured after 18 hrs by RT-PCR method. It counts as functional, Caco-2. The gist of the method:
as §2

Test [11] has as its system Candida albicans. Put plainly: Reduction in APE2 gene expression in compound pre-treated Candida albicans CAI4 expressing delta-cph1/delta-efg1 (EFG1) gene grown on human Caco2 cells monolayer at 16 ug/ml pre-treated for 2 hrs measured after 6 hrs by RT-PCR method. It counts as functional, Caco-2. The method, boiled down: as §2
Test [12] relates to Candida albicans. In words: Reduction in APE2 gene expression in compound pre-treated Candida albicans CAI4 expressing delta-cph1/delta-efg1 (EFG1) gene grown on human Caco2 cells monolayer at 16 ug/ml pre-treated for 2 hrs measured after 18 hrs by RT-PCR method. It counts as functional, Caco-2. The method, boiled down: as §2
Test [13] has as its system Candida albicans. Put plainly: Inhibition of cell adhesion of compound pre-treated Candida albicans 90028 to human Caco2 cells assessed as cell adhesion level at 4 ug/ml pre-incubated for 18 hrs by colony counting method (reference value: 1.58 +/- 0.67%). It counts as functional, Caco-2. Set-up: scale not given: the % may be the effect or the level left.
Test [14] concerns Candida albicans. Put plainly: Inhibition of cell adhesion of compound pre-treated Candida albicans CAI4 expressing delta-efg1 (EFG1) gene to human Caco2 cells assessed as cell adhesion level at 4 ug/ml pre-incubated for 18 hrs by colony counting method (reference value: 2.6 +/- 2.33%). It counts as functional, Caco-2. Set-up: scale not given: the % may be the effect or the level left.

Test [15] concerns Candida albicans. In words: Reduction in APE2 gene expression in compound pre-treated Candida albicans SC5314 grown under YEPD medium at 16 ug/ml pre-treated for 2 hrs measured after 18 hrs by RT-PCR method. It counts as functional. The gist of the method: (§3)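 YEPD-grown yeast (18 h, 30°C) washed and held at 10^4 cfu/ml in YEPD with 16 µg/ml sulfone for 2 h. Cells were then washed and regrown 18 h at 30°C in YEPD. Total RNA was reverse-transcribed and SYBR Green qPCR run (250 nM primers, 60 ng cDNA, 45 cycles). APE2 was normalized to ACT1 by 2^-ΔΔCt with strain 90028 as calibrator. Done in triplicate on three occasions.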

The test system of test [16] is Candida albicans. Put plainly: Reduction in APE2 gene expression in compound pre-treated Candida albicans 90028 grown under YEPD medium at 16 ug/ml pre-treated for 2 hrs measured after 18 hrs by RT-PCR method. It counts as functional. The method, boiled down:
(§4)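 Blastoconidia from YEPD (10^4 cfu/ml) are washed and exposed 2 h to 16 µg/ml sulfone in YEPD. They are then washed and regrown 18 h at 30°C in YEPD before RNA extraction. Real-time RT-PCR uses SYBR Green with 250 nM primers and 60 ng cDNA: 95°C 15 min, then 45 cycles of 94°C 15 s and 60°C 1 min, plus a dissociation curve. APE2 is normalized to ACT1 by 2^-ΔΔCt with strain 90028 as calibrator; three experiments.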

Test [17] relates to Candida albicans. Put plainly: Reduction in APE2 gene expression in compound pre-treated Candida albicans CAI4 expressing delta-cph1 gene grown under YEPD medium at 16 ug/ml pre-treated for 2 hrs measured after 18 hrs by RT-PCR method. It counts as functional. The gist of the method: as §4
In test [18] the test system is Candida albicans. In words: Reduction in APE2 gene expression in compound pre-treated Candida albicans CAI4 expressing delta-cph1 (CPH1) gene grown under YEPD medium at 16 ug/ml pre-treated for 2 hrs measured after 18 hrs by RT-PCR method. It counts as functional. The method, boiled down: as §4
Test [19] concerns Candida albicans. Put plainly: Reduction in APE2 gene expression in compound pre-treated Candida albicans CAI4 expressing delta-efg1 gene grown under YEPD medium at 16 ug/ml pre-treated for 2 hrs measured after 18 hrs by RT-PCR method. It counts as functional. The gist of the method:
as §3

Test [20] concerns Candida albicans. Put plainly: Reduction in APE2 gene expression in compound pre-treated Candida albicans CAI4 expressing delta-cph1/delta-efg1 gene grown under YEPD medium at 16 ug/ml pre-treated for 2 hrs measured after 18 hrs by RT-PCR method. It counts as functional. The method, boiled down:
as §4

The test system of test [21] is Candida albicans. In words: Reduction in APE2 gene expression in compound pre-treated Candida albicans CAI4 expressing delta-efg1 (EFG1) gene grown under YEPD medium at 16 ug/ml pre-treated for 2 hrs measured after 18 hrs by RT-PCR method. It counts as functional. The method, boiled down: as §3
Test [22] has as its system Candida albicans. Put plainly: Reduction in APE2 gene expression in compound pre-treated Candida albicans SC5314 grown on human Caco2 cells monolayer at 16 ug/ml pre-treated for 2 hrs measured after 6 hrs by RT-PCR method. It counts as functional, Caco-2. The method, boiled down:
as §1

For the molecule `NNc1ccc(S(=O)(=O)C(Cl)(Br)Br)cc1[N+](=O)[O-]`, the ΔCt was 3.83 in the test on Candida albicans [1]; 7.44 in the test with Candida albicans [2]; 2.84 in the test with Candida albicans [15]; 2.82 in the test with Candida albicans [16]; 0.11 in the test on Candida albicans [17]; 4.71 in the test with Candida albicans [18]. Also, the ΔCt with Candida albicans [19] is 3.69; with Candida albicans [20] it was 4.05; in the test with Candida albicans [21] it was 3.44; with Candida albicans [22] it was 6.39. Further, the “fold change (FC)” value with Candida albicans [3] is 10.83; with Candida albicans [4], 4.05; in the test on Candida albicans [5] it was 10.25; with Candida albicans [6] it was 9.29; in the test with Candida albicans [7] it was 10.27; in the test on Candida albicans [8], 9.07. The “fold change (FC)” value in the test on Candida albicans [9] is given as 10.26; in the test with Candida albicans [10], 1.38; in the test with Candida albicans [11], 9.42; in the test with Candida albicans [12], 3.55. Besides, the Activity in the test with Candida albicans [13] and with Candida albicans [14] was 0.91% each time.

Values taken from ChEMBL document CHEMBL3351861, “New synthetic sulfone derivatives inhibit growth, adhesion and the leucine arylamidase APE2 gene expression of Candida albicans in vitro” (2015).
